Laboratory results from ChEMBL document CHEMBL4513216, “Probing the Open Global Health Chemical Diversity Library for Multistage-Active Starting Points for Next-Generation Antimalarials” (ACS Infect Dis, 2020).

Test: Toxicity liver stage against HepG2, at 10uM
Type: cell-based
Set-up: test concentration 10 uM, cell line HepG2-A16-CD81EGFP
Conditions: human, HepG2-A16-CD81EGFP cells; read-out: INHIBITION
Outline: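 Uninfected HepG2-A16-CD81EGFP cells, 3 × 10^3 per well, 1536-well, plated on prespotted compound at 10 μM final, parasite-free screening media added to match infected plates; puromycin 10 μM positive, DMSO 0.5% negative; run in parallel with 48 h PbLuc assay at 37 °C, 5% CO2; viability by CellTiter-Glo luminescence, normalized to controls.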

SMILES | cytotoxicity at 10 µM
CCn1cc(C(=O)Nc2ccccc2C(=O)OC)cn1 | -7.25%
COC(=O)CC(c1cccc(OC(F)F)c1)c1oc(C)cc(=O)c1O (stereo not given) | -9.11%
O=S(=O)(Cc1ccccc1Cl)N1CCC2(CC1)OCCS2 | 0.649%
Cn1c(C(=O)NC2CC2)nc2c1CCN(c1ncccn1)C2 | -4.75%
Cc1cccc(CN2C[C@@H](NC(=O)C3CCC3)[C@H]3COC[C@H]32)n1 | 4.83%
O=C(c1ccnnc1)N1C[C@@H]2CN(c3ncccn3)C[C@@H]2C1 | 7.19%
Cn1cc(CN2CCc3ncn(C)c3C2COCc2ccccc2)cn1 (stereo not given) | 9.19%
CC(NC(=O)OC(C)(C)C)c1nnc(S(=O)(=O)Cc2ccccc2Cl)o1 (stereo not given) | 0.935%
CCc1c(C)n(CCC#N)c2nc3ccccc3n2c1=O | 2.73%
CC(C)n1[nH]c(=O)c2c1NC(=O)CSC2c1cccc(OCC(N)=O)c1 (stereo not given) | 8.46%
CC1=Nc2c(c(O)nn2C(C)C)C(c2cnn(C)c2)S1 (stereo not given) | 10.8%
Cn1c(C(F)(F)F)nn(CCNC(=O)c2cnc3ccccc3n2)c1=O | -20%
CCN1CCN(C(=O)C(C)n2cc(Br)cn2)CC1 (stereo not given) | 6.39%
CCS(=O)(=O)N1CCCCC1c1nc(CC(C)C)no1 (stereo not given) | 0.253%
Cc1nn(C)c2c(N3CCN(C)CC3)nc(C3CC3)nc12 | -5.2%
CCc1ccccc1NC(=O)c1cnn(C)c1C | -2.52%
Cc1cc(NC2CC3(CCN(Cc4ncccc4F)C3)C2)ncn1 (stereo not given) | 0.0666%
Cc1nccn1[C@@H]1CC[C@@H](NC(=O)CCOc2ccccc2)[C@H]1O | -12.7%
Fc1ccccc1CN1CCC[C@H](Cn2nnc(-c3cccs3)n2)C1 | -0.152%
CNc1cncc(C2CCCN2C(=O)CCn2ccnc2C(C)C)n1 (stereo not given) | 3.36%
Cc1nc(Nc2nnc(C)s2)cc(C2CCCN2C)n1 (stereo not given) | 8.67%
CC(=O)N1CCCC1c1nccc(C)n1 (stereo not given) | 1.31%

SMILES | cytotoxicity at 10 µM
CS(=O)(=O)N1CC2(CCN(CC3CC3)C2)Cc2ccccc21 (stereo not given) | -1.93%
O=C(c1ccc(Cl)s1)N1CCC2(CNS(=O)(=O)c3cnccc3O2)C1 (stereo not given) | 15.5%
CC(C)(C)OC(=O)N1CCCN(c2nnc(Br)s2)CC1 | 10.5%
CN(CCOc1cccc(F)c1)CC(=O)Nc1ccncc1 | 9.16%
CC(c1ccco1)N(C(=O)CNc1ccc(C#N)cc1)C1CC1 (stereo not given) | 7.79%
COc1ccncc1NCc1cscn1 | 6.44%
Cc1ccccc1C(C)NC(=O)CN1CCN(Cc2ccc(Cl)s2)CC1 (stereo not given) | 10.8%
COc1ccc(-c2nnc(C(C)N3CCOC(C)(C)C3)o2)cc1 (stereo not given) | 2.62%
CCCN(CC1CC1)C(=O)Nc1ccc(N2CCSCC2)cc1C | 3.05%
CCOCCOC(C)C(=O)NCc1ccc(N2CCCCC2)cc1 (stereo not given) | 11.6%
COc1ncccc1CNCc1c(C(C)C)nn(C)c1Cl | -3.74%
O=C(CN1CCCCCC1=O)NCC1CCN(c2ccccc2)C1 (stereo not given) | -6.5%
COc1cc(NC(=O)NC(C2CC2)C2CC2)ccc1N1CCOC1=O | 4.63%
CCn1cc(NC(=O)C2CCN(Cc3ccccc3)CC2)cn1 | 2.41%
Cc1cnc(CN(C)C2CCN(Cc3sc(C)nc3C)C2)o1 (stereo not given) | 3.45%
O=C(Nc1nncs1)NC1CCCc2c1cnn2CCO (stereo not given) | -17.2%
CCc1noc(C(C)N(C)CC(=O)Nc2ccccc2Cl)n1 (stereo not given) | -0.0195%
COc1ccc(COCC(=O)NC2CCc3nc(C)cn3C2)cc1 (stereo not given) | 1.6%
COCc1cc(N(CC(F)F)C2CC2)n2ncnc2n1 | -3.94%
COCCN1CCC(Nc2ccc(C#N)cc2F)CC1 | -3.68%
COc1cc(I)c(Cl)cc1C(=O)N(C)CC(=O)NC(C)(C)C | 15.4%
CN(Cc1nnc(C2CC2)n1C)S(=O)(=O)c1ccccc1F | 16.8%

SMILES | cytotoxicity at 10 µM
C[C@H](CCO)NS(=O)(=O)c1ccc(Br)cn1 | -8.63%
CC(C)C(C(=O)N1CCCN(Cc2cnn(C)c2)CC1)n1cncn1 (stereo not given) | -4.52%
Cc1nc(CN2CCC(N(C)Cc3noc(C(C)C)n3)C2)cs1 (stereo not given) | -14.1%
COc1ccccc1CC(=O)NCCCN1CCCC1C(=O)N(C)C (stereo not given) | -13%
O=C(CN(Cc1cccnc1)CC1CCCO1)Nc1ccc(F)cc1 (stereo not given) | -10.7%
CC(C)NC(=O)c1noc2c1CN(Cc1cnn(C)c1)CC2 | 6.59%
Cc1cc(C(=O)N2CCC[C@]3(C[C@@H](OCC4CC4)CO3)C2)no1 | -78.9%
Cc1noc(C)c1CN1CC[C@H]2C[C@@H](c3ccncn3)O[C@@H]2C1 | -3.04%
O=C(c1cnc(-c2cccnc2)nc1)N1CCC(c2ccncc2)CC1 | -13.7%
Cc1nc(-c2cccnc2)ncc1C(=O)N1CCCC(N(C)C)CC1 (stereo not given) | 9.81%
Cc1ccc(C(C(=O)NCCN2CCCCCC2)N(C)C)cc1 (stereo not given) | -3.12%
Cc1ccccc1CN1CCN(C(=O)CCn2ccccc2=O)CC1 | 3.57%
O=C(c1cc(Cl)ccc1OC1CCN(C2CCCC2)CC1)N1CC(O)C1 | -16.2%
CCn1c(C2CCN(C(=O)c3cc(CC(C)C)on3)CC2)nn(C)c1=O | -3.89%
CCc1cn[nH]c1C1CCN(C(=O)c2cccc(O)c2C)CC1 | 2.28%
Cc1noc(C)c1C(=O)N1CCCC(c2nccn2Cc2cscn2)C1 (stereo not given) | 2.11%
CC(=O)N1CCc2c(nc(N(C)C)nc2N(C)CCCC2CCCO2)C1 (stereo not given) | 7.92%
O=C(O)[C@@H]1CN(CC2CCC2)C[C@H]1c1ccc(F)cc1 | -3.62%
CN1CCN(Cc2ccccc2Cl)CC12CCC(=O)N(CC1CC1)CC2 (stereo not given) | -3.94%
CCc1nc(C)sc1CN1CC[C@@](O)(CCOC)[C@H](C)C1 | -1.18%
Cc1ccc(F)c(C(=O)N2C[C@@H](C(=O)O)[C@H](c3ccncc3)C2)c1Cl | -2.37%
CCC(Oc1ccc(N(C)S(C)(=O)=O)cc1)C(=O)N(C)C (stereo not given) | -4.97%

SMILES | cytotoxicity at 10 µM
Cc1ncccc1OC1(C(=O)NCCCN2CCOCC2)CCNCC1 | -10.8%
CC(C)C(=O)N1CCN(C(=O)c2cc(C(C)C)on2)[C@H]2CS(=O)(=O)C[C@H]21 | -19%
CN(Cc1nnc(C2CC2)n1C)C1CCN(Cc2nccn2C)C1 (stereo not given) | -8.22%
Cc1cnn(C2CCCN(C(=O)CCCc3ccccn3)C2)c1 (stereo not given) | -11.2%
COCCNC(=O)Nc1ccc(-n2cncn2)c(C(F)(F)F)c1 | -5.92%
Fc1ccc(-c2cnc(CN3CCn4c(nnc4C4CC4)C3)o2)cc1 | -13.4%
CC(NC(=O)c1cccs1)C(=O)NCc1ccccn1 (stereo not given) | -12.3%
O=C(NCCCN1CCCCCC1=O)c1n[nH]c(=O)c2ccccc12 | -12.3%
CN(C)c1ccc(C(=O)N2CCN(CC(C)(C)O)CC2)nn1 | -13.3%
Cc1ccc(OCCC(=O)N2CCOCC2c2ncon2)cc1C (stereo not given) | -11.9%
CN1N=C(C(=O)N2CCCC(n3ccnc3)C2)CCC1=O (stereo not given) | -13.2%
CN(C)C(=O)CS(=O)(=O)Cc1cc(Cl)c2c(c1)OCCCO2 | -5.08%
COc1ccc(OCCCNC(=O)NCc2csc(C)n2)cc1 | -7.54%
CN(Cc1ccccc1)CC(O)Cn1cnc2c(cnn2C)c1=O (stereo not given) | 1.53%
CC(C)c1nn(C)c(N2CCOCC2)c1CNCCS(C)(=O)=O | -8.36%
c1cnn(CC2CCCCN2Cc2cn3ccsc3n2)c1 (stereo not given) | -7.08%
COc1cccc(COCC(=O)N2CCC(CC(N)=O)CC2)c1 | -4.56%
CCn1c(CN2CCN(CC(N)=O)CC2)nc2c(F)cccc21 | -9.88%
CCOc1ccc(C#N)cc1NCC(=O)Nc1cc(F)ccc1F | -9.47%
CNC(=O)[C@@H]1CN(C(=O)C(C)C)C[C@H]1c1ccnc(N2CCCC2)n1 | 0.791%
CNC(=O)N1Cc2cc(F)ccc2C2(CCN(C)CC2)C1 | 0.595%
COc1ccc(-c2cnc(N(C)C)nc2C2CNCCO2)cc1 (stereo not given) | -1.4%

SMILES | cytotoxicity at 10 µM
O=C(O)c1c(-c2ccoc2)ncc2c1CCN(C1CCOC1)C2 (stereo not given) | 17%
CCc1ccc(CN2CCC3(CC2)NC(=O)CC3c2ccncc2)o1 (stereo not given) | 1.83%
CN1CCO[C@@H]2CN(S(=O)(=O)c3ccccc3F)CC[C@@H]2C1 | 1.35%
CNC(=O)[C@H]1C[C@@H]2CCN(c3nnc(C)s3)C[C@@H]2O1 | -75.7%
CCCS(=O)(=O)N1CCC2(CN(c3cnn(C)c3)C(=O)CN2C)C1 (stereo not given) | -10.7%
O=C(Nc1cccc(CNCc2ccsc2)c1)C1CC1 | -10.7%
Cc1noc(C)c1CN1CCC2(CC1)CC(Oc1cccnc1)CO2 (stereo not given) | 17.8%
CN(C)C(=O)COC1COC2(CCN(c3cnccn3)CC2)C1 (stereo not given) | -6.29%
CN(C)Cc1cc(=O)n2c(n1)CN(S(=O)(=O)C1CC1)CCC2 | 4.53%
OCCN1CC2(CCN(c3ccccc3)C2)C1 | 0.234%
O=C1N(CC2CC2)CCC12CCN(CC1CC1)CC2 | 7.07%
CN(C)CCN1CCCC12CCCN(Cc1ccoc1)C2 (stereo not given) | 7.88%
CC(C)c1nn(C)c(N(C)C)c1CNCc1cccc(CN(C)C)c1 | -4.22%
COc1cc(CNCC(O)c2ccc(C)cc2)cc2c1OCCO2 (stereo not given) | -6.61%
CS(=O)(=O)N1C[C@H]2CCCN(Cc3ccsc3)[C@H]2C1 | 6.43%
O=C(NCc1ccco1)[C@H]1C[C@@H]2CCN(c3ccncn3)C[C@@H]2O1 | -9.58%
OCCOCc1ncn2c1CN(Cc1cccs1)CCC2 | -82.9%
CC(C)Nc1nc2c(c(N(C)C)n1)CCN(Cc1nccn1C)CC2 | 1.35%
Cc1cc(CN2C[C@@H]3COC[C@H](C(=O)N4CCCCO4)[C@@H]3C2)no1 | -77.9%
CC1c2ncc(COCC3CC3)n2CCN1C (stereo not given) | 7.83%
O=C1[C@@H]2CCN(Cc3ccoc3)C[C@@H]2OCCN1c1ccccc1 | -0.928%
Cc1oncc1C(=O)N1C[C@H]2CCCC(N(C)Cc3cccs3)[C@H]2C1 (stereo not given in full) | 18.8%
